Test system: Fibroblast
Experiment: Multiplex assay against human fibroblast
Assay type: toxicity, cell-based
In short: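 Imaging took place on a CQ1 microscope at 37°C and 5% CO2 once compound had been added to live cells stained at seeding with Hoechst33342, BioTracker Green Microtubule Cytoskeleton Dye, MitoTracker Red and Annexin V Alexa Fluor 680. CellPathfinder machine-learning gating classed cells as Hoechst high-intensity objects or normal cells, classed normal cells as having healthy, pyknosed or fragmented nuclei, and classed pyknosed cells as mitotic or apoptotic. Tubulin, mitochondrial-mass and membrane-permeability phenotypes are per cents of the healthy-nucleus cells.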

[1] = 12 h, 1 µM, compound concentration 1 uM, replicate 1
[2] = 12 h, 1 µM, compound concentration 1 uM, replicate 2
[3] = 12 h, 10 µM, compound concentration 10 uM, replicate 1
[4] = 12 h, 10 µM, compound concentration 10 uM, replicate 2
[5] = 24 h, 1 µM, compound concentration 1 uM, replicate 1
[6] = 24 h, 1 µM, compound concentration 1 uM, replicate 2
[7] = 24 h, 10 µM, compound concentration 10 uM, replicate 1
[8] = 24 h, 10 µM, compound concentration 10 uM, replicate 2
[9] = 48 h, 1 µM, compound concentration 1 uM, replicate 1
[10] = 48 h, 1 µM, compound concentration 1 uM, replicate 2
[11] = 48 h, 10 µM, compound concentration 10 uM, replicate 1
[12] = 48 h, 10 µM, compound concentration 10 uM, replicate 2

CCNC1(C(N)=O)CCN(c2ncnc3c2nc(-c2ccccc2Cl)n3-c2ccc(Cl)cc2)CC1 [OTENABANT]
Population Apoptotic (%) [1]: 26%
Population Fragmented Nuclei (%) [1]: 19%
Population Healthy Nuclei (%) [1]: 63%
Population Hoechst High Intensity Objects (%) [1]: 6%
Population Membrane Permeable-Phenotype (%) [1]: 1%
Population Mitochondria Different-Phenotype (%) [1]: 7%
Population Mitotic Cells (%) [1]: 73%
Population Normal (%) [1]: 93%
Population Pyknosed Nuclei (%) [1]: 17%
Population Tubulin-Different-Phenotype (%) [1]: 44%
Total Cell Count [1]: 161
Population Apoptotic (%) [2]: 37%
Population Fragmented Nuclei (%) [2]: 25%
Population Healthy Nuclei (%) [2]: 48%
Population Hoechst High Intensity Objects (%) [2]: 2%
Population Membrane Permeable-Phenotype (%) [2]: 6%
Population Mitochondria Different-Phenotype (%) [2]: 10%
Population Mitotic Cells (%) [2]: 62%
Population Normal (%) [2]: 97%
Population Pyknosed Nuclei (%) [2]: 26%
Population Tubulin-Different-Phenotype (%) [2]: 50%
Total Cell Count [2]: 156
Population Apoptotic (%) [3]: 57%
Population Fragmented Nuclei (%) [3]: 22%
Population Healthy Nuclei (%) [3]: 64%
Population Hoechst High Intensity Objects (%) [3]: 4%
Population Membrane Permeable-Phenotype (%) [3]: 0%
Population Mitochondria Different-Phenotype (%) [3]: 16%
Population Mitotic Cells (%) [3]: 42%
Population Normal (%) [3]: 95%
Population Pyknosed Nuclei (%) [3]: 12%
Population Tubulin-Different-Phenotype (%) [3]: 90%
Total Cell Count [3]: 170
Population Apoptotic (%) [4]: 40%
Population Fragmented Nuclei (%) [4]: 30%
Population Healthy Nuclei (%) [4]: 48%
Population Hoechst High Intensity Objects (%) [4]: 3%
Population Membrane Permeable-Phenotype (%) [4]: 12%
Population Mitochondria Different-Phenotype (%) [4]: 18%
Population Mitotic Cells (%) [4]: 59%
Population Normal (%) [4]: 96%
Population Pyknosed Nuclei (%) [4]: 21%
Population Tubulin-Different-Phenotype (%) [4]: 87%
Total Cell Count [4]: 216
Population Apoptotic (%) [5]: 26%
Population Fragmented Nuclei (%) [5]: 17%
Population Healthy Nuclei (%) [5]: 66%
Population Hoechst High Intensity Objects (%) [5]: 4%
Population Membrane Permeable-Phenotype (%) [5]: 0%
Population Mitochondria Different-Phenotype (%) [5]: 8%
Population Mitotic Cells (%) [5]: 73%
Population Normal (%) [5]: 95%
Population Pyknosed Nuclei (%) [5]: 15%
Population Tubulin-Different-Phenotype (%) [5]: 44%
Total Cell Count [5]: 154
Population Apoptotic (%) [6]: 34%
Population Fragmented Nuclei (%) [6]: 27%
Population Healthy Nuclei (%) [6]: 43%
Population Hoechst High Intensity Objects (%) [6]: 5%
Population Membrane Permeable-Phenotype (%) [6]: 9%
Population Mitochondria Different-Phenotype (%) [6]: 14%
Population Mitotic Cells (%) [6]: 65%
Population Normal (%) [6]: 94%
Population Pyknosed Nuclei (%) [6]: 29%
Population Tubulin-Different-Phenotype (%) [6]: 57%
Total Cell Count [6]: 155
Population Apoptotic (%) [7]: 54%
Population Fragmented Nuclei (%) [7]: 22%
Population Healthy Nuclei (%) [7]: 64%
Population Hoechst High Intensity Objects (%) [7]: 2%
Population Membrane Permeable-Phenotype (%) [7]: 0%
Population Mitochondria Different-Phenotype (%) [7]: 37%
Population Mitotic Cells (%) [7]: 45%
Population Normal (%) [7]: 97%
Population Pyknosed Nuclei (%) [7]: 12%
Population Tubulin-Different-Phenotype (%) [7]: 96%
Total Cell Count [7]: 174
Population Fragmented Nuclei (%) [8]: 37%
Population Healthy Nuclei (%) [8]: 48%
Population Hoechst High Intensity Objects (%) [8]: 5%
Population Membrane Permeable-Phenotype (%) [8]: 7%
Population Mitochondria Different-Phenotype (%) [8]: 30%
Population Normal (%) [8]: 94%
Population Pyknosed Nuclei (%) [8]: 13%
Population Tubulin-Different-Phenotype (%) [8]: 88%
Total Cell Count [8]: 235
Population Apoptotic (%) [9]: 68%
Population Fragmented Nuclei (%) [9]: 18%
Population Healthy Nuclei (%) [9]: 69%
Population Hoechst High Intensity Objects (%) [9]: 8%
Population Membrane Permeable-Phenotype (%) [9]: 0%
Population Mitochondria Different-Phenotype (%) [9]: 3%
Population Mitotic Cells (%) [9]: 31%
Population Normal (%) [9]: 91%
Population Pyknosed Nuclei (%) [9]: 12%
Population Tubulin-Different-Phenotype (%) [9]: 41%
Total Cell Count [9]: 167
Population Apoptotic (%) [10]: 59%
Population Fragmented Nuclei (%) [10]: 33%
Population Healthy Nuclei (%) [10]: 42%
Population Hoechst High Intensity Objects (%) [10]: 5%
Population Membrane Permeable-Phenotype (%) [10]: 13%
Population Mitochondria Different-Phenotype (%) [10]: 18%
Population Mitotic Cells (%) [10]: 40%
Population Normal (%) [10]: 94%
Population Pyknosed Nuclei (%) [10]: 23%
Population Tubulin-Different-Phenotype (%) [10]: 72%
Total Cell Count [10]: 143
Population Apoptotic (%) [11]: 78%
Population Fragmented Nuclei (%) [11]: 30%
Population Healthy Nuclei (%) [11]: 61%
Population Hoechst High Intensity Objects (%) [11]: 8%
Population Membrane Permeable-Phenotype (%) [11]: 0%
Population Mitochondria Different-Phenotype (%) [11]: 49%
Population Mitotic Cells (%) [11]: 21%
Population Normal (%) [11]: 91%
Population Pyknosed Nuclei (%) [11]: 8%
Population Tubulin-Different-Phenotype (%) [11]: 92%
Total Cell Count [11]: 187
Population Apoptotic (%) [12]: 61%
Population Fragmented Nuclei (%) [12]: 46%
Population Healthy Nuclei (%) [12]: 47%
Population Hoechst High Intensity Objects (%) [12]: 2%
Population Membrane Permeable-Phenotype (%) [12]: 7%
Population Mitochondria Different-Phenotype (%) [12]: 26%
Population Mitotic Cells (%) [12]: 38%
Population Normal (%) [12]: 97%
Population Pyknosed Nuclei (%) [12]: 6%
Population Tubulin-Different-Phenotype (%) [12]: 89%
Total Cell Count [12]: 299
